High-throughput results from PubChem.
A selection: hits, their analogues and other compounds. The true share with any hit is near 1.5%.
RAD54 inh = RAD54 (human) branch migration inhibition | RAD54 Holliday junction branch migration, FAM/BHQ fluorescence | inhibition, % at 10.4 µM | actives 0.14% (n = 360,000) | AID 602329;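 active = mean normalized replicate activity at least 40 and at least half of replicates scoring 40 or more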;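 note: 0% = median of neutral control wells and 100% = median of positive control wells; inhibitors cause a drop in the FAM fluorescence signal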
RAD52 anneal inh = inhibitors of human RAD52 DNA annealing. recombinant RAD52 DNA annealing, FRET fluorescence. inhibition, % at 18.7 µM. actives 0.46% (n = 360,000). AID 651710;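 active = every replicate showing at least 50% inhibition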
Target sequence (P43351 whole entry, looked up): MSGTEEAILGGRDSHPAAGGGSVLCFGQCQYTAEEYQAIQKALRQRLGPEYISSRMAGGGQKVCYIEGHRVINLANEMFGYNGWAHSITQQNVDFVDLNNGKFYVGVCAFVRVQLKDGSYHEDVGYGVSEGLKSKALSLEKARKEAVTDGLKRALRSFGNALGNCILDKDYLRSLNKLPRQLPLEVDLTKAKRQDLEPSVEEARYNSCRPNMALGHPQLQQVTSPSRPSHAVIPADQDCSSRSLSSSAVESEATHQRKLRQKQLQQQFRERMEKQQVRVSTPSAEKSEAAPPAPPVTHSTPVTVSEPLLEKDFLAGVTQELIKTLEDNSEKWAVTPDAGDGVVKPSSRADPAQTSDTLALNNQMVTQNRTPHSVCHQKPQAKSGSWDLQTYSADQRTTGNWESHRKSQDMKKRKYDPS
S100A4 MyoIIA = inhibitors of human S100A4 binding to myosin IIA peptide. P26447. S100A4/TAMRA-MyoIIA peptide fluorescence polarization. inhibition, % at 10.7 µM. actives 0.14% (n = 360,000);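 active = mean inhibition of at least 70% across replicates, with every replicate also reaching that level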
Target sequence (P26447 whole entry, looked up): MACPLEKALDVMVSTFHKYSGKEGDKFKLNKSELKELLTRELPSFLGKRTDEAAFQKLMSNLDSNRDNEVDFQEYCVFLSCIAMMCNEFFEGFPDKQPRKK
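System – human S100A4 monomer protein, biochemical binding assay · Buffer or medium – Calcium-containing HEPES buffer, pH 7.2 · Timing – 5 min between mix addition and reading · Also added – TAMRA-labelled myosin IIA heavy-chain peptide probe, 5 nM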
AF4-AF9 inh = inhibitors of human MLL-AF4/AF9 interaction; AlphaScreen, biotin-AF4 peptide binding to FLAG-AF9; inhibition, % at 10 µM; actives 0.47% (n = 350,000); AID 651704; P42568;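 active = every replicate reaching a set inhibition limit, whatever the replicate mean, cut at about 25% in these data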;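 note: 0% = plate neutral control median and 100% = total signal loss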
dFosB act-1 = enhances mouse delta FosB homodimer DNA binding. P13346. purified delta FosB, TAMRA-CDK5 oligo fluorescence polarization; percent of positive-control signal above neutral wells. activation, % at 25 µM. actives 0.99% (n = 340,000). AID 493131;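 active = mean activation above about 17%, with every replicate also reaching it, limit read from the data, passing the limit was not always enough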
dFosB act-2 = activators of mouse delta FosB homodimer DNA binding. shares compounds with dFosB act-1. 2,400 tested, under 10 active. purified delta FosB, TAMRA-CDK5 oligo fluorescence polarization; normalised: neutral wells 0, positive control 100. activation, % at 24.9 µM;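 active = highest replicate activation at or above 34% and every replicate reaching that threshold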;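 note: higher polarization means more probe DNA bound by delta FosB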
Active calls of the source: *; . = not tested or not shown.

SMILES	RAD54 inh	RAD52 anneal inh	S100A4 MyoIIA	AF4-AF9 inh	dFosB act-1	dFosB act-2
O=C(COc1ccc(/C=N/NC(=O)c2cc3ccccc3o2)cc1Br)Nc1ccccc1	4.1	.	.	.	65.8*	4.0
COCC#Cc1ccc([C@H]2[C@@H](CO)N3C(=O)CN(C(=O)Nc4ccccc4F)C[C@H]23)cc1	.	1.4	16.7	-3.4	.	.
Cc1[nH]nc2nc(SCC(=O)NCCC3=CCCCC3)n(-c3ccc(Br)cc3)c(=N)c12	9.9	-5.8	5.1	-5.5	65.9*	8.1
NC(=O)CC(NC(=O)Cc1ccc(Br)cc1)c1ccc(NCc2ccc(F)cc2)c([N+](=O)[O-])c1 (stereo unspecified)	2.3	-16.1	-1.1	-24.7	53.3*	7.6
C[C@H](CO)N1C[C@H](C)[C@@H](CN(C)C)Oc2ccc(NS(C)(=O)=O)cc2CC1=O	1.8	-0.2	5.9	-3.3	.	.
COc1cc(O)c(C(CCN2CCCC2)c2ccc3c(c2)OCO3)c(OC)c1 (stereo unspecified)	4.2	-0.3	2.4	17.5	-3.1	.
COc1ccc(C(=O)Nc2nc(-c3ccccc3)c(C(C)=O)s2)c(OC)c1	.	-18.2	9.2	-1.2	31.9*	2.7
COc1ccc2nc(N(CCN(C)C)C(=O)/C=C/c3cccs3)sc2c1	.	18.2	0.0	19.5	42.1*	-8.0
CCCNC(=O)N1CC2(CN(Cc3ccccn3)C2)c2c(n(C)c3cc(OC)ccc23)[C@@H]1CO	.	.	.	15.5	.	.
COc1ccc(S(=O)(=O)N(C)C[C@@H]2Oc3ccc(NS(=O)(=O)c4cccs4)cc3CC(=O)N([C@H](C)CO)C[C@H]2C)cc1	-0.1	2.4	15.0	-2.2	.	.
COc1ccc2c(C)nc(Nc3nc(-c4ccccc4)cc(=O)[nH]3)nc2c1	-0.8	-16.2	2.2	0.5	-21.3	.
O=C(NCC1CC1)[C@H]1[C@H](CO)[C@H]2Cn3c(cccc3=O)[C@H]2N1CCC(F)(F)F	4.5	6.0	0.7	-0.6	.	.
O=C(C[C@H]1CC[C@@H](NC(=O)C2CCC2)[C@@H](CO)O1)NCc1ccccc1Cl	5.0	8.0	-1.0	-1.3	.	.
O=C(Nc1ccccc1)N[C@@H]1CC[C@@H](CCn2cc(C3(O)CCCC3)nn2)O[C@H]1CO	5.4	-1.5	7.8	-0.1	.	.
COc1cc2c(cc1OC)CN(c1nc(CN3CCCCC3)nc3sc4c(c13)CCCC4)CC2	.	.	.	.	0.6	.
CCOC(=O)c1cc(-c2ccccc2)sc1NC(=O)COC(=O)c1cccc(S(N)(=O)=O)c1	.	-19.6	-18.1	-0.7	24.2*	-1.8
C[C@H](CO)N1C[C@H](C)[C@@H](CN(C)C(=O)c2ccccc2)OCCCC[C@H](C)Oc2ccc(NC(=O)CCC(F)(F)F)cc2C1=O	-2.0	6.9	19.9	-1.7	.	.
COc1cc(/C=N/NC(=S)NC(C)C)ccc1OCC(=O)Nc1c(C)cc(C)cc1C	.	.	.	.	29.1*	-0.1
O=C(COc1ccc2ccccc2c1)NC1=NCCS1	-6.1	.	.	.	53.5*	6.9
CC(=O)c1ccc(NC(=O)c2ccc(-n3cnnn3)cc2)cc1	.	-6.5	1.8	-1.5	24.0*	1.5
O=C(c1ccc2c(c1)OCO2)N1CC(=O)N2[C@H](CO)[C@@H](c3ccc(C#CCC4CCCC4)cc3)[C@@H]2C1	.	-2.2	23.8	2.7	.	.
CC=Cc1ccc2n(c1=O)C[C@H]1N[C@@H]2[C@@H](C(=O)NC2CCCCC2)[C@@H]1CO (mixture of isomers)	10.5	9.5	0.2	-3.0	.	.
O=C(N/N=C/c1ccc(Cl)c([N+](=O)[O-])c1)c1cc(-c2ccc3c4c(cccc24)CC3)n[nH]1	-9.8	-5.8	-1.8	6.0	37.8*	6.9
O=C(Nc1ccn(CCCN2CCN(c3ccccc3)CC2)c(=O)n1)OCc1ccccc1	3.9	2.8	2.2	7.2	.	.
O=C(CCC(=O)Nc1ccc(Cl)cc1Cl)NNC(=O)Nc1ccccc1	.	-4.4	-0.3	1.1	33.9*	1.3
SMILES	RAD54 inh	RAD52 anneal inh	S100A4 MyoIIA	AF4-AF9 inh	dFosB act-1	dFosB act-2
Cc1ccc(C)c(NC(=O)C2CC3c4ccccc4C2c2ccccc23)c1 (stereo unspecified)	-6.4	.	.	.	39.9*	-0.5
COc1ccc2c3c(n(C)c2c1)[C@@H](CO)N(C(=O)C1CC1)CC31CN(C(=O)Nc2cccc(F)c2)C1	.	-2.9	-14.0	0.6	.	.
COC(=O)C[C@H]1CC[C@H]2[C@@H](COc3ccc(NS(=O)(=O)c4cccc(F)c4)cc3C(=O)N2C)O1	6.6	1.4	-2.5	3.3	.	.
C[C@@H]1CN([C@@H](C)CO)C(=O)c2cccc(NS(=O)(=O)c3ccccc3)c2O[C@H]1CN(C)Cc1ccc(Cl)c(Cl)c1	-2.2	-8.6	4.4	1.6	.	.
O=C(Nc1ccc(-c2ccc3nncn3n2)cc1)c1ccc(Br)o1	.	-22.2	-3.4	-17.3	54.0*	3.6
O=C(Cn1nnc2c(cnn2-c2ccccc2)c1=O)NCc1cccs1	-5.2	.	.	.	37.9*	4.8
OCCNc1nc(-c2ccccc2)nc2ccccc12	.	-18.7	-4.1	-2.2	-6.8	.
CC(C)c1nc(SCC(=O)Nc2ccc3c(c2)OCCO3)c2c(=O)n(C)c(=O)n(C)c2n1	-11.2	-7.3	-2.4	-2.4	23.6*	8.0
Cc1cc(NCCN2CCOCC2)n2c(nc3ccccc32)c1C#N	6.6	.	.	.	-9.0	.
CCCCCc1cc(=O)oc2c(C(CCN3CCCC(C)C3)c3ccc4c(c3)OCO4)c(OC)cc(OC)c12 (stereo unspecified)	4.7	10.7	4.9	20.9	32.5*	1.1
O=C(CSc1nc2ccccc2c(=O)n1Cc1ccc(F)cc1)NCc1cccs1	.	-17.6	29.7	0.3	34.7*	-1.6
Cc1c(C(=O)NNC(=O)Nc2ccc([N+](=O)[O-])cc2)oc2ccccc12	-0.2	4.2	0.8	-7.1	66.6*	1.4
Cc1nnc2ccc(-c3cccc(NC(=O)Cc4cccs4)c3)nn12	2.9	-27.5	-7.4	.	-32.4	.
CS(=O)(=O)N1C[C@@H](O)COC[C@@H]2O[C@H](CC(=O)NCc3ccccc3)CC[C@H]21	3.4	.	.	.	.	.
NS(=O)(=O)c1ccc(CCNC(=O)COC(=O)/C=C/c2ccc(Cl)cc2)cc1	.	-6.8	-3.2	1.6	21.4*	-2.4
O=C(/C=C/c1ccccc1)NC(NC(=S)Nc1ccc(Cl)cc1)C(Cl)(Cl)Cl (stereo unspecified)	12.0	.	.	.	23.9*	-2.0
CC(C)NC(=O)N(C)C[C@@H]1Oc2ccc(NC(=O)C3CCCCC3)cc2CC(=O)N([C@H](C)CO)C[C@H]1C	5.4	-5.7	-4.2	-3.4	.	.
COc1ccc2c3c(n(C)c2c1)[C@H](CO)N(C(=O)C1CCOCC1)CC31CCN(Cc2cccc(F)c2)CC1	.	13.7	1.6	-2.0	.	.
